Laboratory results taken from PubChem BioAssay AID449761 (Broad Institute, 2010).
Results filed as inconclusive are left out. The source made the active and inactive calls.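 The calls were made as follows: active = compounds raising caspase signal with fitted AC50 no more than tenfold above the top tested dose; inconclusive = flat curve at 30 to 70% activity, or unusable fit; inactive = the rest.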

Test system: MEF WT non-primed, caspase-Glo luminescence, 3 h
Assay: caspase activation in non-primed cells, dose response, counter-screen for Bcl2-A1 inhibitor project, cell-based, caspase-Glo luminescence, 3 h (AID 449761)
How it was run: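 Incubation: 3 h compound at 37 °C, 1 h reagent at RT / System: Non-primed wild-type MEF cells / Signal: CaspaseGlo luminescence, reagent diluted 1:1 in 50 mM HEPES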

Row | SMILES | AC50
1 | COC(=O)CSc1nc(N)c2c3c(sc2n1)C(c1ccccc1)SC(c1ccccc1)C3 (stereo unspecified) | > 35 µM (inactive)
2 | Cc1ccc(NC(=S)NC(NC(=O)Cc2cccc3ccccc23)C(Cl)(Cl)Cl)cc1 (stereo unspecified) | 22.9 µM
3 | Cc1cc(=O)[nH]c(SCC(=O)Nc2ccc(Br)cc2)c1C#N | > 35 µM (inactive)
4 | Cc1cc(C)n(-c2nc(Nc3ccccc3C)nc(-n3nc(C)cc3C)n2)n1 | 32.1 µM
5 | CC(C)(C)C1CCc2onc(C(=O)Nc3cccc(O)c3)c2C1 (stereo unspecified) | > 35 µM (inactive)
6 | CCCc1ccc(OCc2ccc(C(=O)N/N=C/c3cccc([N+](=O)[O-])c3)o2)c(OC)c1 | 6.35 µM
7 | C=C1CCc2c([nH]c3ccc(OCC(C)C)cc23)C1=O | 14.2 µM
8 | COc1ccc(S(=O)(=O)N2CC(O)CC2C(=O)OCC(=O)Nc2ccc(Cl)cn2)cc1 (stereo unspecified) | > 35 µM (inactive)
9 | O=[N+]([O-])/C=C/c1ccc2c(ccn2Cc2ccccc2)c1 | 12.6 µM
10 | COc1ccc(-c2cc(=O)oc3c(C)c(OC(=O)c4cccs4)ccc23)cc1 | 29.1 µM
11 | O=C(NN=C1c2ccccc2-c2ccccc21)c1cccc(Br)c1 | 35.6 µM
12 | CC(C)N=c1scc(-c2ccco2)n1/N=C/c1ccc(O)c(O)c1 | > 35 µM (inactive)
13 | COc1cc(CN2CCN(c3cc(C)ccc3C)CC2)ccc1O | > 35 µM (inactive)
14 | Cc1ccc(C=C2C(Cl)=C(Cl)C(Cl)=C2Cl)cc1 | 5.72 µM
15 | Cc1ccc2c(c1)c(C1=c3ccccc3=NC1=O)c(O)n2C | > 35 µM (inactive)
16 | COc1ccc(OC)c(NC(=O)c2cc(-c3cc(C)ccc3O)n[nH]2)c1 | > 35 µM (inactive)
17 | COc1cc(NC(=O)c2ccc(C)cc2C)ccc1NC(=O)c1cc2ccccc2o1 | 30.4 µM
18 | CCc1ccc(Nc2n[n+](-c3ccccc3)c(/C=C/c3ccccc3)s2)cc1 | 9.79 µM
19 | CCOC(=O)CSC1=N/C(=C/c2ccc(-n3cncn3)cc2)C(=O)N1C(C)=O | > 35 µM (inactive)
20 | CC1=NNC(=O)/C1=C\c1cn(-c2ccccc2)nc1-c1cccs1 | 14.3 µM
21 | COc1ccc2cc(C)c3nnc(SCC(=O)Nc4nc(-c5ccc(F)cc5)cs4)n3c2c1 | 26.2 µM
22 | COc1cc(C2CC(c3cccs3)=NN2C(=O)CCl)ccc1OC(F)F (stereo unspecified) | 32.9 µM
23 | CCOC(=O)/C(=C\c1ccc([N+](=O)[O-])cc1)C(=O)c1cc(C(C)=O)c(Nc2ccccc2)s1 | 1.46 µM

Row | SMILES | AC50
24 | COc1cc(/C=C(/C#N)c2nc3ccccc3[nH]2)ccc1OCC(=O)Nc1ccccc1C | 5.91 µM
25 | COc1cc(/C=C2/C(=N)N3C=CSC3=NC2=O)ccc1OCCCOc1cc(C)ccc1C | 22.4 µM
26 | CC(C)c1cccc(-c2ccc3c(c2)S(=O)(=O)c2cccc(C(=O)NC4CCCC4)c2C3=O)c1 | > 35 µM (inactive)
27 | CCOc1cc(C(=O)CSc2nnc(CNc3ccc(Cl)cc3)o2)ccc1NC(=O)CC | 16 µM
28 | CCSc1nnc(NC(=O)c2nc(S(=O)(=O)Cc3ccc(F)cc3)ncc2Cl)s1 | > 35 µM (inactive)
29 | CCc1nc(N=Nc2c(O)[nH]c3ccccc23)c2c3c(sc2n1)CCC3 | 18.2 µM
30 | COc1cc(NC(=O)c2ccccc2)c(OC)cc1NC(=O)Cc1ccc(Br)cc1 | > 35 µM (inactive)
31 | CC1CC(C)CN(C(=O)c2ccc(-c3ccc([N+](=O)[O-])cc3)o2)C1 (stereo unspecified) | > 35 µM (inactive)
32 | C/C1=C\[C@@H](C)C/C=C/[C@H]2[C@@H]3O[C@]3(C)[C@@H](C)[C@H]3[C@H](Cc4c[nH]c5ccccc45)NC(=O)[C@]32C(=O)/C=C/C(=O)[C@@H]1O | 8.71 µM
33 | Nc1c(C(=O)Nc2ccc(S(=O)(=O)N3CCCC3)cc2)sc2nc3ccc(OC(F)(F)F)cc3cc12 | 30.7 µM
34 | CCOC(=O)COc1ccccc1/C=C\[N+](=O)[O-] | 12.2 µM
35 | CCOCCCNC(=O)c1ccc2c(c1)N=C(CC)c1cc(Br)ccc1S2 | > 35 µM (inactive)
36 | Cc1ccc(C#N)c(SCC(=O)Nc2nccs2)n1 | > 35 µM (inactive)
37 | N#C/C(=C\c1ccc(OCc2ccccc2)cc1)C(=O)Nc1nc2c(s1)CCN(Cc1ccccc1)C2 | > 35 µM (inactive)
38 | CCCCC1CCC(C(=O)N(CC(C)C)c2c(N)n(Cc3ccccc3)c(=O)[nH]c2=O)CC1 (stereo unspecified) | 8 µM
39 | Cc1nn(-c2ccccc2)c(C)c1/C=N/NC(=O)CSc1nc2ccccc2c(=O)n1-c1ccc(Br)cc1 | 36 µM
40 | CCn1c(Cl)c(C=O)s/c1=N\S(=O)(=O)c1ccccc1 | > 35 µM (inactive)
41 | Cc1cc(C)cc(NC(=O)/C(C#N)=C/c2cn(CC(=O)NCc3ccco3)c3ccccc23)c1 | 8.84 µM
42 | COc1ccccc1-c1cn[nH]c1-c1ccc(OCc2ccccc2)cc1O | > 35 µM (inactive)
43 | O=C(Oc1cccc(/C=N/Nc2nc(Nc3ccccc3)nc(N3CCOCC3)n2)c1)c1ccco1 | > 35 µM (inactive)
44 | COc1cc2cnc(-c3ccccc3)c(-c3cccc(C(F)(F)F)c3)c2cc1OC | > 35 µM (inactive)
45 | CCC1CCCCN1S(=O)(=O)c1ccc(NC(=O)c2nc(S(C)(=O)=O)ncc2Cl)cc1 (stereo unspecified) | 4.2 µM
46 | CC(=O)OC(C)(C)/C=C/C(=O)[C@](C)(O)C1[C@H](O)C[C@@]2(C)C3CC=C4C(C[C@H](O)C(=O)C4(C)C)[C@]3(C)C(=O)C[C@]12C (stereo partly specified) | > 35 µM (inactive)

Row | SMILES | AC50
47 | NS(=O)(=O)c1ccc(N/N=C2/CCCCC2C2CCCCC2)c([N+](=O)[O-])c1 (stereo unspecified) | 33.5 µM
48 | CCOC(=O)c1ccc(-c2ccc(/C=N/NC(=O)CN(c3cccc(C)c3)S(C)(=O)=O)o2)cc1 | 31.1 µM
49 | CCOC(=O)/C=c1\s/c(=C\c2ccc(C(=O)OC)cc2)c(=O)n1CC(=O)Nc1ccccc1 | > 35 µM (inactive)
50 | CCOC(=O)c1sc(NC(=O)CSc2nc(C)cc(C)c2C#N)c(C#N)c1C | > 35 µM (inactive)
51 | COc1cc(SC#N)ccc1N=Cc1c(C)[nH]n(-c2ccc(C)cc2)c1=O | 34.5 µM
52 | COc1ccc2[nH]c3c(=O)n(/N=C/[C@H]4C(C)C=C(C)CC4C)c(=O)[nH]c3c2c1 (stereo partly specified) | 10.1 µM
53 | CCOc1cccc(C(=O)Nc2cccc(-c3nnc(-c4ccc(C)cc4)o3)c2)c1 | 23.6 µM
54 | COc1ccc(C2Nc3ccc4ccccc4c3-c3c2c(=O)oc2ccccc32)cc1 (stereo unspecified) | 18 µM
55 | CCOC(=O)Cc1csc(/N=C/c2c(O)n(-c3ccc(C)c(C)c3)c(=O)c3ccccc23)n1 | 9.55 µM
56 | Oc1[nH]c2ccc(Br)cc2c1N=NC(=S)Nc1ccc(F)cc1 | > 35 µM (inactive)
57 | Cc1ccc(C)c(S(=O)(=O)NCC(=O)Nc2sc3c(c2C(N)=O)CCC(C)C3)c1 (stereo unspecified) | > 35 µM (inactive)
58 | COc1ccc(C2C(O)C(c3c[nH]c4ccccc34)=NN2C(=O)CCl)cc1 (stereo unspecified) | 36.1 µM
59 | Cc1cccc(CS(=O)(=O)c2ncc(Cl)c(C(=O)Nc3nnc(C(C)C)s3)n2)c1 | > 35 µM (inactive)
60 | COC(=O)[C@@]1(C)CC[C@]2(C)CC[C@@]3(C)C(=CC(=O)C4[C@@]5(C)CC[C@H](O)C(C)(C)[C@@H]5CC[C@]43C)[C@H]2C1 (stereo partly specified) | > 35 µM (inactive)
61 | CCCCCCCC/C=C\CCCCCCCC(=O)NCCc1ccc(O)c(O)c1 | 14 µM
62 | O=C(NCc1ccccc1Cl)c1cccc2c1C(=O)c1ccc(-c3ccc(OC(F)(F)F)cc3)cc1S2(=O)=O | > 35 µM (inactive)
63 | COc1ccc(-c2oc(=O)c3cc(OC)c(OC)cc3c2/C=C/c2cccc([N+](=O)[O-])c2)cc1 | > 35 µM (inactive)
64 | Cc1ccc(C(=O)/C=C/C(=O)c2ccc(C)cc2)cc1 | 5.73 µM
65 | CCOc1ccc(NC(=S)NC(=O)/C=C/c2ccc(C)cc2)c([N+](=O)[O-])c1 | 21.7 µM
66 | COc1ccccc1CCNC(C)CCc1ccc(O)cc1 (stereo unspecified) | > 35 µM (inactive)
67 | O=C(Nc1ccc2oc(-c3ccccc3F)nc2c1)c1ccccc1F | > 35 µM (inactive)
68 | COc1ccc(-c2nc(NC(=O)c3n[nH]c(=O)c4ccccc34)sc2C)cc1 | > 35 µM (inactive)
69 | CC(=O)Nc1ccc(NC(=O)C(C)OC(=O)/C=C/c2cn(-c3ccccc3)nc2-c2cccnc2)cc1 (stereo unspecified) | 25 µM

Row | SMILES | AC50
70 | O=C(CCl)N=c1sccn1Cc1ccccc1Cl | > 35 µM (inactive)
71 | CC(C)CC(NC(=O)c1ccc(Cl)cc1)C(=O)OCC(=O)c1ccc2c(c1)NC(=O)CO2 (stereo unspecified) | 4.28 µM
72 | Cc1ccc(N(Cc2cc(=O)[nH]c3ccccc23)C(=O)CCl)cc1 | > 35 µM (inactive)
73 | COc1ccc(NC(=S)NC(NC(=O)/C=C/c2ccccc2)C(Cl)(Cl)Cl)cc1 (stereo unspecified) | > 35 µM (inactive)
74 | Cc1nn(Cc2c(Cl)cccc2Cl)c(C)c1NC(=O)c1cn(-c2ccccc2)nc1-c1ccccc1 | 16.6 µM
75 | COc1cc(/C=C(/C#N)C(=O)Nc2ccc(Cl)cc2)ccc1Oc1nc(Cl)ncc1F | > 35 µM (inactive)
76 | CCc1ccccc1NC(=O)C(CC)Sc1nc2cc3c(cc2c(=O)n1Cc1ccco1)OCO3 (stereo unspecified) | > 35 µM (inactive)
77 | Cc1cc(NC(=O)CSc2nc3cc(Cl)ccc3c(=O)n2Cc2ccco2)no1 | > 35 µM (inactive)
78 | O=C(Nc1ccc2oc(-c3ccccc3Cl)nc2c1)c1cncc(Br)c1 | 30.7 µM
79 | Cn1c(=NC(=O)CCl)sc2ccccc21 | > 35 µM (inactive)
80 | CC(C)(C)c1ccc(C(=O)Nc2ccc(O)c3c(=O)cc(-c4cccc(Cl)c4)oc23)cc1 | > 35 µM (inactive)
81 | COc1ccc(C2CC(c3c(O)cc(C)oc3=O)=NCCS2)c(OC)c1 (stereo unspecified) | > 35 µM (inactive)
82 | CCOc1ccc(NCc2cccn2-c2nnc(N3CCC(C(=O)NCCCN4CC(C)CC(C)C4)CC3)s2)cc1 (stereo unspecified) | > 35 µM (inactive)
83 | COc1ccccc1-c1cc(C(F)(F)F)nc(S(=O)(=O)CCCC(=O)N2CCOCC2)n1 | 8.99 µM
84 | N#Cc1c(C(F)(F)F)cc(-c2ccccc2)nc1SCC(=O)Nc1sc2c(c1C#N)CCC2 | > 35 µM (inactive)
85 | O=C(/C=C/c1ccc(F)cc1)NC(=S)Nc1ccccc1C(=O)NC1CCCCC1 | > 35 µM (inactive)
86 | CCOC(=O)C1=C(c2ccccc2)O/C(=C(/C#N)C(F)(F)F)S1 | > 35 µM (inactive)
87 | CC(C)(C)[C@H](N)C(=O)N[C@H]1CCC2C3CC=C4C[C@@H](O)CC[C@]4(C)C3CC[C@@]21C (stereo partly specified) | > 35 µM (inactive)
88 | COc1ccc2c(-c3cc4ccc(OCc5ccc(F)cc5)cc4oc3=O)cc(=O)oc2c1 | 23.9 µM
89 | CC(C)(C)c1ccc2c(c1)OC(C(=O)N/N=C\c1ccc[nH]1)CO2 (stereo unspecified) | > 35 µM (inactive)
90 | COc1ccc(NC(=O)C(=O)N/N=C\c2ccc(CNC(=O)C(=O)Nc3ccc(C)c(C)c3)o2)c(OC)c1 | 23.5 µM
91 | CCc1nn(-c2cc(Oc3cccc4ccccc34)nc(-c3ccccc3)n2)c(N)c1C#N | > 35 µM (inactive)
